Laboratory results published in ChEMBL document CHEMBL1122142, “Synthesis and antiinflammatory activity of hexahydrothiopyrano[4,3-c]pyrazoles and related analogues” (J Med Chem, 1982).

Legend:
Cavia porcellus [1] = assay: Tested in delayed hypersensitivity skin reaction (DHSR) after subcutaneous administration, activity reported as percent inhibition of erythema/induration of lesion; 7/1; type: functional
Procedure, shortened: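 Male Hartley guinea pigs were sensitized with Mycobacterium tuberculosis in Freund's incomplete adjuvant, injected into each hind footpad and subcutaneously at the neck. After 3 weeks, 1.2 μg PPD was given intradermally. Compound in sesame oil was given sc, 3 animals per group, 30 min before and 5 h after PPD; screening dose 50 mg/kg.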

Mus musculus [2] = assay: Inhibition of Mouse active Arthus (MAA) reaction activity was determined for peroral screening dose of 150 mg/kg in mouse; 21-30%; type: functional; details: route oral
Mus musculus [3] = assay: Mouse active Arthus (MAA) reaction activity was determined for an ip dose of 150 mg/kg in mouse; 31-40%; type: functional; details: route intraperitoneal
Cavia porcellus [4] = assay: The compound was evaluated for the delayed hypersensitivity skin reaction (DHSR) activity after subcutaneous administration; 8/1
Cavia porcellus [5] = assay: The compound was evaluated for the delayed hypersensitivity skin reaction (DHSR) activity after subcutaneous administration; 11/27
Mus musculus [6] = assay: Inhibition of Mouse active Arthus (MAA) reaction activity was determined for peroral dose of 300 mg/kg in mouse; 31-40%; type: functional; details: route oral
Mus musculus [7] = assay: Inhibition of Mouse Active Arthus reaction following 150 mg/Kg i.p.; 41-60% inhibition.; type: functional; details: Mus musculus, ip
Mus musculus [8] = organism: Mus musculus; assay: The compound was evaluated for the mouse active Arthus (MAA) reaction activity expressed as inhibitory dose.; type: functional; details: read-out: ID50 (the source's name)
Procedure, shortened: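 CD-1 mice were sensitized ip with a 1:1 Freund's complete adjuvant emulsion containing BSA in saline, 5 weeks before challenge. Compound was suspended in 1% Na CMC in pyrogen-free saline and given as one ip or oral dose 1 h before skin challenge with BSA. Screening doses were 150 mg/kg ip and 300 mg/kg po, with some at 75 or 50 mg/kg ip. Lesions were excised 3.5 h after challenge and weighed against controls.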

Compound: CCCN1N=C2/C(=C/c3ccc(C(C)(C)C)cc3)CS(=O)(=O)CC2C1c1ccc(C(C)(C)C)cc1 (stereo not drawn)
- Activity (Cavia porcellus [1]): 7
- inhibition in vivo at 150 mg/kg (Mus musculus [2]): 21%

Compound: C#CCN1N=C2/C(=C/c3cccc(C(F)(F)F)c3)CS(=O)(=O)CC2C1c1cccc(C(F)(F)F)c1 (stereo not drawn)
- inhibition in vivo at 150 mg/kg (Mus musculus [3]): 31%
- Activity (Cavia porcellus [4]): 8

Compound: CN1CCN(CCCN2N=C3/C(=C/c4ccc([S+](C)[O-])cc4)CSCC3C2c2ccc([S+](C)[O-])cc2)CC1.O=C(O)/C=C\C(=O)O (stereo not drawn)
- Activity (Cavia porcellus [5]): 11
- inhibition in vivo at 300 mg/kg (Mus musculus [6]): 31%
- inhibition in vivo at 150 mg/kg (Mus musculus [7]): 41%
- ED50 (Mus musculus [8]): 190 mg/kg
